Reference: ChEMBL document CHEMBL1127616, “Synthesis, structural characterization, and antitumor properties of a novel class of large-ring platinum(II) chelate complexes incorporating the cis-1,4-diaminocyclohexane ligand in a unique locked boat conformation” (J Med Chem, 1994)

Experiments:
Mus musculus [1] = assay: Tested for in vivo weight change against murine P388 leukemia at the dose of 3.7 mg/kg per injection in experiment 2; assay type: functional, organism-based
In short: (§1)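 Leukemia life-span assays used CD2F1 (Balb/c × DBA/2F1) mice weighing 18–22 g. Cells were inoculated IP on day 0, and compounds in 0.9% saline were given IP, dosed by average cage weight. Weight change is the difference in mean group weight between the last and first treatment days.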

Mus musculus [2] = assay: Tested for the ratio of treated and control tumor to reach 750 mg against murine solid tumor colon carcinoma 2.5 mg/kg per injection; assay type: functional, organism-based
L1210 [3] = assay: Tested for median life span against solid tumor L1210 leukemia at 1.6 mg/kg per injection in experiment 2; assay type: functional, organism-based; settings: Mus musculus
In short: (§2)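 CD2F1 mice weighing 18–22 g were inoculated IP with leukemia cells on day 0. Compounds in 0.9% saline were given IP in three injections, dosed by average cage weight, over a dose range from toxic to ineffective. Median life span was recorded, with cause of death assessed at necropsy and 60-day survivors counted as cured.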

Mus musculus [4] = assay: Tested for median life span against solid tumor P388 leukemia at 3.7 mg/kg per injection in experiment 2; assay type: functional, organism-based
In short: (§3)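 Murine leukemia life span assay in CD2F1 (Balb/c × DBA/2F1) mice, 18–22 g, randomized, with IP tumor cell inoculation on day 0. Depending on the model, the inoculum was 1 × 10^4 cells with IP dosing on days 3, 7 and 11, or 1 × 10^6 cells with IP dosing on days 1, 5 and 9. Drug was given in 0.9% saline, mg/kg per injection, by average cage weight. Read-outs were median day of death and %T/C. Mice alive 60 days after treatment counted as cured and were excluded.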

L1210 [5] = assay: Tested for the ratio of number of survivors / total number after 60 days at the dose of 3.0 mg/kg per injection against murine leukemia L1210 experiment 1; assay type: functional, organism-based; settings: Mus musculus
In short: (§4)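 CD2F1 (Balb/c × DBA/2F1) mice, 18–22 g, randomized and inoculated IP with counted leukemia cells on day 0, then re-randomized. Three IP treatments, dissolved in 0.9% saline and dosed on average cage weight, with dose in mg/kg per injection across a full toxic-to-ineffective range. Median life span and %T/C were recorded. Survivors at 60 days were counted as cured and excluded from %T/C.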

Mus musculus [6] = assay: Tested for median life span against solid tumor P388 Pt-resistant leukemia at 2.3 mg/kg per injection; assay type: functional, organism-based; in short: as §4
Mus musculus [7] = assay: Tested for the ratio of treated and control tumor to reach 750 mg against murine solid tumor M5076 sarcoma 4.0 mg/kg per injection; assay type: functional, organism-based
In short: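 Solid tumor growth delay assay; B16 melanoma and M5076 sarcoma were run in B6C3F1 (C57BL/6 × C3HF1) mice of 18–22 g. Tumor fragments were implanted SC on day 0, then drug in 0.9% saline was given IP on days 1, 5, 9 or days 3, 7, 11, mg/kg per injection. T − C is the difference in days for treated and control tumors to reach 750 mg. Net log cell kill is tumor burden reduction during therapy. Cured mice were excluded.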

L1210 [8] = assay: Tested for in vivo weight change against murine L1210 leukemia at the dose of 1.5 mg/kg per injection in experiment 1; assay type: functional, organism-based; settings: Mus musculus; in short: as §1
L1210 [9] = assay: Tested for the ratio of treated and control against solid tumor murine L1210 leukemia 2.5 mg/kg per injection in experiment 2; T/C; assay type: functional, organism-based; settings: Mus musculus; in short: as §3
L1210 [10] = assay: Tested for median life span against solid tumor L1210 Pt-resistant leukemia at 1.5 mg/kg per injection in experiment 1; assay type: functional, organism-based; settings: Mus musculus; in short: as §2
Mus musculus [11] = assay: Tested for the ratio of number of survivors / total number after 60 days at the dose of 3.7 mg/kg per injection against murine P388 Pt-resistant leukemia; assay type: functional, organism-based; in short: as §4
L1210 [12] = assay: Tested for the ratio of treated and control against solid tumor murine L1210 leukemia 1.6 mg/kg per injection in experiment 2; T/C; assay type: functional, organism-based; settings: Mus musculus; in short: as §3
L1210 [13] = assay: Tested for the ratio of number of survivors / total number after 60 days at the dose of 3.0 mg/kg per injection against murine L1210 Pt-resistant leukemia in experiment 1; assay type: functional, organism-based; settings: Mus musculus; in short: as §4
Mus musculus [14] = assay: Tested for the ratio of number of survivors / total number after 60 days at the dose of 2.3 mg/kg per injection against murine leukemia P388 experiment 2; assay type: functional, organism-based; in short: as §4
L1210 [15] = assay: Tested for the ratio of number of survivors / total number after 60 days at the dose of 1.6 mg/kg per injection against murine L1210 Pt-resistant leukemia in experiment 2; assay type: functional, organism-based; settings: Mus musculus; in short: as §4
Mus musculus [16] = assay: Tested for the ratio of treated and control against solid tumor murine P388 Pt-resistant leukemia 3.7 mg/kg per injection; T/C; assay type: functional, organism-based; in short: as §3
L1210 [17] = assay: Tested for the ratio of treated and control against solid tumor murine L1210 leukemia 4.0 mg/kg per injection in experiment 1; T/C; assay type: functional, organism-based; settings: Mus musculus; in short: as §3
Mus musculus [18] = assay: Tested for median life span against solid tumor P388 leukemia at 5.0 mg/kg per injection; assay type: functional, organism-based; in short: as §3
Mus musculus [19] = assay: Tested for in vivo weight change against murine P388 Pt-resistant leukemia at the dose of 5.0 mg/kg per injection; assay type: functional, organism-based; in short: as §1
Mus musculus [20] = assay: Tested for the ratio of treated and control against solid tumor murine P388 Pt-resistant leukemia 5.0 mg/kg per injection; T/C; assay type: functional, organism-based; in short: as §3
L1210 [21] = assay: Tested for the ratio of number of survivors / total number after 60 days at the dose of 5.0 mg/kg per injection against murine L1210 Pt-resistant leukemia in experiment 2; assay type: functional, organism-based; settings: Mus musculus; in short: as §4
L1210 [22] = assay: Tested for median life span against solid tumor L1210 Pt-resistant leukemia at 5.0 mg/kg per injection in experiment 2; assay type: functional, organism-based; settings: Mus musculus; in short: as §2
Mus musculus [23] = assay: tested for in vivo weight change against murine M5076 sarcoma at the dose of 9.0 mg/kg per injection; assay type: functional, organism-based
In short: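 Host weight change in the SC M5076 sarcoma growth delay test in B6C3F1 mice. Drug was given IP in 0.9% saline, mg/kg per injection. Weight change is the maximum treatment-related weight loss.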

Mus musculus [24] = assay: Tested for median life span against solid tumor P388 leukemia at 10 mg/kg per injection; assay type: functional, organism-based; in short: as §3
L1210 [25] = assay: Tested for in vivo weight change against murine L1210 Pt-resistant leukemia at the dose of 10 mg/kg per injection in experiment 2; assay type: functional, organism-based; settings: Mus musculus; in short: as §1
[26] = test system: M5076 sarcoma (Mus musculus); assay: Tested for the ratio of treated and control tumor to reach 750 mg against murine solid tumor M5076 sarcoma 4.0 mg/kg per injection
Mus musculus [27] = assay: Tested for the ratio of number of survivors / total number after 60 days at the dose of 5.0 mg/kg per injection against murine leukemia P388; assay type: functional, organism-based; in short: as §4
Mus musculus [28] = assay: Tested for in vivo weight change against murine P388 leukemia at the dose of 10 mg/kg per injection; assay type: functional, organism-based; in short: as §1
L1210 [29] = assay: Tested for the ratio of number of survivors / total number after 60 days at the dose of 4.0 mg/kg per injection against murine leukemia L1210 experiment 1; assay type: functional, organism-based; settings: Mus musculus; in short: as §4
L1210 [30] = assay: Tested for the ratio of treated and control against solid tumor murine L1210 Pt-resistant leukemia 6.0 mg/kg per injection; T/C; assay type: functional, organism-based; settings: Mus musculus; in short: as §3
Mus musculus [31] = assay: Tested for median life span against solid tumor P388 Pt-resistant leukemia at 5.0 mg/kg per injection; assay type: functional, organism-based; in short: as §3
Mus musculus [32] = assay: Tested for median life span against solid tumor P388 Pt-resistant leukemia at 10 mg/kg per injection; assay type: functional, organism-based; in short: as §2
L1210 [33] = assay: Tested for in vivo weight change against murine L1210 leukemia at the dose of 4.0 mg/kg per injection in experiment 1; assay type: functional, organism-based; settings: Mus musculus; in short: as §1
Mus musculus [34] = assay: Tested for median life span against solid tumor P388 leukemia at 5.0 mg/kg per injection; T/C; assay type: functional, organism-based; in short: as §3

[Pt(cis-1,4-dach)CL2] gave a Weight change (Mus musculus [1]) of -6 g, a T-C (Mus musculus [2]) of 3.8 days and an MLS (L1210 [3]) of 21.3 days. It also gave an MLS (Mus musculus [4]) of 26 days, a 60-day survivors (L1210 [5]) of 1 and a Survivors (Mus musculus [6]) of 21 days. The T-C (Mus musculus [7]) was 13.5 days, the Weight change (L1210 [8]) was 0.6 g and the Ratio (L1210 [9]) was 242%. It also gave an MLS (L1210 [10]) of 15.7 days, a Survivors (Mus musculus [11]) of 0 and a Ratio (L1210 [12]) of 229%. For the same substance, the 60-day survivors (L1210 [13]) was 2, the 60-day survivors (Mus musculus [14]) was 0 and the 60-day survivors (L1210 [15]) was 1. The T/C (Mus musculus [16]) was 177%.
Substance CISPLATIN has a Ratio (L1210 [17]) of 184%, an MLS (Mus musculus [18]) of 29 days and a Weight change (Mus musculus [19]) of 1 g. The T/C (Mus musculus [20]) was 132%, the Survivors (L1210 [21]) was 0 and the MLS (L1210 [22]) was 11 days. It also gave a Weight change (Mus musculus [23]) of -5.1 g, an MLS (Mus musculus [24]) of 9.5 days and a Weight change (L1210 [25]) of -4.8 g. It also gave a T-C [26] of 15.9 days, a Survivors (Mus musculus [27]) of 0 and a Weight change (Mus musculus [28]) of -5.5 g. For the same substance, the Survivors (L1210 [29]) was 1, the Ratio (L1210 [30]) was 118% and the MLS (Mus musculus [31]) was 19.3 days. It also gave an MLS (Mus musculus [32]) of 18 days, a Weight change (L1210 [33]) of 1 g and a T/C (Mus musculus [34]) of 261%.
